According to ChEMBL document CHEMBL4118098, “Discovery of DS28120313 as a potent orally active hepcidin production inhibitor: Design and optimization of novel 4,6-disubstituted indazole derivatives” (Bioorg Med Chem Lett, 2017):
One block for each compound: values may come before it.

Tests used:
HepG2 = assay: Inhibition of human recombinant BMP6-stimulated hepcidin mRNA expression in human HepG2 cells after 6 hrs by qRT-PCR analysis; type: functional, cell-based; details: HepG2, 6 h
[1] = biological target: Casein kinase I isoform delta (Homo sapiens) (UniProt P48730); assay: Inhibition of CK1-delta (unknown origin) at 0.19 uM relative to control
[2] = test system: Epidermal growth factor receptor (Homo sapiens), P00533 [L858R,T790M]; assay: Inhibition of EGFR T790M/L858R double mutant (unknown origin) at 0.19 uM relative to control
[3] = test system: Tyrosine-protein kinase ABL1 (Homo sapiens), P00519 [G250E]; assay: Inhibition of ABL1 G250E mutant (unknown origin) at 0.19 uM relative to control
[4] = biological target: Serine/threonine-protein kinase Chk2 (Homo sapiens) (UniProt O96017); assay: Inhibition of CHK2 (unknown origin) at 0.19 uM relative to control
[5] = biological target: Dual specificity tyrosine-phosphorylation-regulated kinase 2 (Homo sapiens) (UniProt Q92630); assay: Inhibition of DYRK2 (unknown origin) at 0.19 uM relative to control
[6] = biological target: Tyrosine-protein kinase Lck (Homo sapiens) (UniProt P06239); assay: Inhibition of LCK (unknown origin) at 0.19 uM relative to control
[7] = biological target: Serine/threonine-protein kinase D2 (Homo sapiens) (UniProt Q9BZL6); assay: Inhibition of PKD2 (unknown origin) at 0.19 uM relative to control
[8] = biological target: Tyrosine-protein kinase Blk (Homo sapiens) (UniProt P51451); assay: Inhibition of BLK (unknown origin) at 0.19 uM relative to control
Tyrosine-protein kinase Blk (Homo sapiens), sequence (P51451 2-505 limits assumed): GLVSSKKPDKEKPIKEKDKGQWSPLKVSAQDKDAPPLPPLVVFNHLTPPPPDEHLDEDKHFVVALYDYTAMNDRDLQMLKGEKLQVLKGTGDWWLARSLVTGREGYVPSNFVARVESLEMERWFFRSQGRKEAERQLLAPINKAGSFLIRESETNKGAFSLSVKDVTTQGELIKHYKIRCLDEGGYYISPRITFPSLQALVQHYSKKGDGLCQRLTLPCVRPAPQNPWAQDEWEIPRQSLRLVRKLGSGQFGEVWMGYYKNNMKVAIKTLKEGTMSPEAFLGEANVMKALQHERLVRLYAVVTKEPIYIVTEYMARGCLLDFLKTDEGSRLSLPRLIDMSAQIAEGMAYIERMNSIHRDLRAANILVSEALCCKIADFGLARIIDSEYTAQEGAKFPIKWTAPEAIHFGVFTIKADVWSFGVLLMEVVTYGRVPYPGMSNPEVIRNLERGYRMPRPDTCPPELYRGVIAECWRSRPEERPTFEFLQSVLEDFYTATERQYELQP

[9] = biological target: Serine/threonine-protein kinase MARK1 (Homo sapiens) (UniProt Q9P0L2); assay: Inhibition of MARK1 (unknown origin) at 0.19 uM relative to control
Serine/threonine-protein kinase MARK1 (Homo sapiens), sequence (Q9P0L2 whole entry, looked up): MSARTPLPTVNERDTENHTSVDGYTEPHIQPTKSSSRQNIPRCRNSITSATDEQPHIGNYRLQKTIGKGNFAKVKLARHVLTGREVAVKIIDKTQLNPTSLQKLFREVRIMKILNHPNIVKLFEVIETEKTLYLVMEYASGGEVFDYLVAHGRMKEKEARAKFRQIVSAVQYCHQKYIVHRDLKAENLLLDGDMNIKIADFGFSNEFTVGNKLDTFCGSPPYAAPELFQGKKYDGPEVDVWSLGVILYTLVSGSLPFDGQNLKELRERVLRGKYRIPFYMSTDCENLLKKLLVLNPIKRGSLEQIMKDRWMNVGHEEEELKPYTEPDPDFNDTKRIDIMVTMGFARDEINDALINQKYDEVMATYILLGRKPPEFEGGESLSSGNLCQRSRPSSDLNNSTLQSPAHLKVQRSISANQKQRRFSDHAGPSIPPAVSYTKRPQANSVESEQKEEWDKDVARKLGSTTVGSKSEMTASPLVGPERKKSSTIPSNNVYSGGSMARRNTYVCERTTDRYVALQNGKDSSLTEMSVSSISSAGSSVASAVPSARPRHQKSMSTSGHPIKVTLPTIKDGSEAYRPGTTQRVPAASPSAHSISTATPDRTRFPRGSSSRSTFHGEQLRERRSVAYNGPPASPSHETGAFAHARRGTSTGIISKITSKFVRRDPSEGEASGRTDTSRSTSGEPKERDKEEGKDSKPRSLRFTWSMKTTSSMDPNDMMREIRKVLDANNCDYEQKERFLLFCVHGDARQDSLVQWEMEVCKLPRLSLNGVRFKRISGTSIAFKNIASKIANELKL

[10] = biological target: Tyrosine-protein kinase ABL2 (Homo sapiens) (UniProt P42684); assay: Inhibition of Arg (unknown origin) at 0.19 uM relative to control
[11] = biological target: Fibroblast growth factor receptor 4 (Homo sapiens) (UniProt P22455); assay: Inhibition of FGFR4 (unknown origin) at 0.19 uM relative to control
Fibroblast growth factor receptor 4 (Homo sapiens), sequence (P22455 22-802 limits assumed): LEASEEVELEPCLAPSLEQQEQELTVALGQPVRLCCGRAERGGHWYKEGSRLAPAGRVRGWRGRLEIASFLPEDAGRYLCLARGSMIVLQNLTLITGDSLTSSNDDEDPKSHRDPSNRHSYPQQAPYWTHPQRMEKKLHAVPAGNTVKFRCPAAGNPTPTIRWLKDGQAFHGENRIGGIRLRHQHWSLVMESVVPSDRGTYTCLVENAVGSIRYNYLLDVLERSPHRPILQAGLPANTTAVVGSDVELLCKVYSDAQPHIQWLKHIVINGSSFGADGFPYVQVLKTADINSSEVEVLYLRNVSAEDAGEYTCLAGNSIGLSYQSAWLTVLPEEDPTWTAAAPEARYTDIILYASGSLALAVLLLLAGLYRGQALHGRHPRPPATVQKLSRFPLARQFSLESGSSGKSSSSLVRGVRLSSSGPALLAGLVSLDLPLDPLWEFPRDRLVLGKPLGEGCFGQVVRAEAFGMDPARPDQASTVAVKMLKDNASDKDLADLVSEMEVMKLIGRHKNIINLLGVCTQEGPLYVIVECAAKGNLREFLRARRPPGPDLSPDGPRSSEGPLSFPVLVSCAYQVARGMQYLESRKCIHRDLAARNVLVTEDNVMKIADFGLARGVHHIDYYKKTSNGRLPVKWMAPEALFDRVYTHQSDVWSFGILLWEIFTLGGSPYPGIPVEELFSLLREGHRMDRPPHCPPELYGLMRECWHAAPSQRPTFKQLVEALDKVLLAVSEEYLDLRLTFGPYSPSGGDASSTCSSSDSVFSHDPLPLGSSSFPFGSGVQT

[12] = test system: Leucine-rich repeat serine/threonine-protein kinase 2 (Homo sapiens), Q5S007 [G2019S]; assay: Inhibition of LRRK2 G2019S mutant (unknown origin) at 0.19 uM relative to control
[13] = biological target: Ribosomal protein S6 kinase alpha-6 (Homo sapiens) (UniProt Q9UK32); assay: Inhibition of RSK4 (unknown origin) at 0.164 uM relative to control
Ribosomal protein S6 kinase alpha-6 (Homo sapiens), sequence (Q9UK32 whole entry): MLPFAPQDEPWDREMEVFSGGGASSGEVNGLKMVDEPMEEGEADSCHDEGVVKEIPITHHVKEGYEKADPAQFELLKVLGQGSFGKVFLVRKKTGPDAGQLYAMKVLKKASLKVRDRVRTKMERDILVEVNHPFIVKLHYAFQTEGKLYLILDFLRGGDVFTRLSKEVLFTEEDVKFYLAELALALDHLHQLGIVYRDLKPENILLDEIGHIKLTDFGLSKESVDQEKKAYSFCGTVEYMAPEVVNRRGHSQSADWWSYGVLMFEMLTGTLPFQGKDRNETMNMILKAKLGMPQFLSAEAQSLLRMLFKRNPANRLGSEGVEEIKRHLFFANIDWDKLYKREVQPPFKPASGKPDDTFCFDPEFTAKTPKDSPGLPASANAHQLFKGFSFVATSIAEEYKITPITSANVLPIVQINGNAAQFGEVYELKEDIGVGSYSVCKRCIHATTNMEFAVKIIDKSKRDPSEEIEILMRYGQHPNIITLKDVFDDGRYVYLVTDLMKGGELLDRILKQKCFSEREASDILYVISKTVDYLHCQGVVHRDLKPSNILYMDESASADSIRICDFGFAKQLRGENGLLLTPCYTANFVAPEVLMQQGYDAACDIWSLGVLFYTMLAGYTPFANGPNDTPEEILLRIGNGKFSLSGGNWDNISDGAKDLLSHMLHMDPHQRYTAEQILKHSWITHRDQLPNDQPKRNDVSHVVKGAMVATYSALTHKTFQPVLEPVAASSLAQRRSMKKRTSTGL

[14] = biological target: Proto-oncogene tyrosine-protein kinase ROS (Homo sapiens) (UniProt P08922); assay: Inhibition of ROS (unknown origin) at 0.164 uM relative to control
[15] = biological target: Insulin receptor (Homo sapiens) (UniProt P06213); assay: Inhibition of INSR (unknown origin) at 0.164 uM relative to control
[16] = Cmax in C57BL/6J mouse at 30 mg/kg, po by LC-MS/MS analysis; type: ADME, organism-based; parameters: dose 30 mg/kg, route oral; details: in vivo
Outline: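 C57BL/6J mice received a single oral dose of 30 mg/kg as a suspension in 0.5% methylcellulose. Plasma Cmax and AUC are reported as the average of two animals.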

[17] = biological target: Vascular endothelial growth factor receptor 1 (Homo sapiens) (UniProt P17948); assay: Inhibition of FLT1 (unknown origin) at 0.164 uM relative to control
[18] = biological target: Tyrosine-protein kinase Blk (Homo sapiens) (UniProt P51451); assay: Inhibition of BLK (unknown origin) at 0.164 uM relative to control
[19] = biological target: Serine/threonine-protein kinase DCLK2 (Homo sapiens) (UniProt Q8N568); assay: Inhibition of DCAMKL2 (unknown origin) at 0.164 uM relative to control
[20] = biological target: Glycogen synthase kinase-3 alpha (Homo sapiens) (UniProt P49840); assay: Inhibition of GSK3-alpha (unknown origin) at 0.164 uM relative to control
[21] = biological target: MAP/microtubule affinity-regulating kinase 3 (Homo sapiens) (UniProt P27448); assay: Inhibition of c-TAK1 (unknown origin) at 0.164 uM relative to control
MAP/microtubule affinity-regulating kinase 3 (Homo sapiens), sequence (P27448 whole entry, looked up): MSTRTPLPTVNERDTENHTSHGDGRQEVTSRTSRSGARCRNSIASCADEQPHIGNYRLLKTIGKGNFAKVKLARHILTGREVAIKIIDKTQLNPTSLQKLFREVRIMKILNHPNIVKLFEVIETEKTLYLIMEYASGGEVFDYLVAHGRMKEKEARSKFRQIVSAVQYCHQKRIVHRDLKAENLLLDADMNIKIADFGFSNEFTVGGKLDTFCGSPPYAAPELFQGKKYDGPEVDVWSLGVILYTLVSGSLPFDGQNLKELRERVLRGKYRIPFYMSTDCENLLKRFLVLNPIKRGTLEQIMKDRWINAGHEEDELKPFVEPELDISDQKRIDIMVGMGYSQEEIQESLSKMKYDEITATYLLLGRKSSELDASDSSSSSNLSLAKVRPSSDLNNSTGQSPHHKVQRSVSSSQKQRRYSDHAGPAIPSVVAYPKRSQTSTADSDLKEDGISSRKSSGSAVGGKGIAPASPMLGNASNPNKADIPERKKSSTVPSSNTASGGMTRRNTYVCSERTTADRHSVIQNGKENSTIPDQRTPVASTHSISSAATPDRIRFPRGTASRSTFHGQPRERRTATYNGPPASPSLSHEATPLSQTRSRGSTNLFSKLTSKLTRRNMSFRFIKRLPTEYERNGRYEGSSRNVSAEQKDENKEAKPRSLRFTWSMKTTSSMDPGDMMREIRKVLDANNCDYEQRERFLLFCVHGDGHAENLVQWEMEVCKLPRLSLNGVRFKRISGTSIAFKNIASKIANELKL

[22] = biological target: Insulin-like growth factor 1 receptor (Homo sapiens) (UniProt P08069); assay: Inhibition of IGF1R (unknown origin) at 0.164 uM relative to control
Insulin-like growth factor 1 receptor (Homo sapiens), sequence (P08069 31-736 limits assumed): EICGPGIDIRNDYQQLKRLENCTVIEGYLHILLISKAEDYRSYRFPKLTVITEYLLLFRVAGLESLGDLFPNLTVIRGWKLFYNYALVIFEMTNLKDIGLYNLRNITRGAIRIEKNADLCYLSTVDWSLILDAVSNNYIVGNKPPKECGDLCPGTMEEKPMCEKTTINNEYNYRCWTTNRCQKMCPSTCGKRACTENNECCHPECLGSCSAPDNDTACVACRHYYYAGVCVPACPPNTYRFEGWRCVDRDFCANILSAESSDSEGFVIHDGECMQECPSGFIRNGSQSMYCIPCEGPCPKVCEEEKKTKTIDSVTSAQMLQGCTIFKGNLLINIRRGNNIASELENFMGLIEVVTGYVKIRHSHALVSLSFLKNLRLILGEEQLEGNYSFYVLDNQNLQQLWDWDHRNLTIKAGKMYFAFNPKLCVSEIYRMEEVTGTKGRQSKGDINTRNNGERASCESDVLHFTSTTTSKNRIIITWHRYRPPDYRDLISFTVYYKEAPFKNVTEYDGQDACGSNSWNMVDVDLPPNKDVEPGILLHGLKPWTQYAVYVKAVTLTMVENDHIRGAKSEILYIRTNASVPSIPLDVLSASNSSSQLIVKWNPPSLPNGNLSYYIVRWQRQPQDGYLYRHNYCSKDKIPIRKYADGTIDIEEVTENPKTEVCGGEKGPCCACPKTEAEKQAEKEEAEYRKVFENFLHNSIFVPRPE
Insulin-like growth factor 1 receptor (Homo sapiens), sequence (P08069 741-1367 limits assumed): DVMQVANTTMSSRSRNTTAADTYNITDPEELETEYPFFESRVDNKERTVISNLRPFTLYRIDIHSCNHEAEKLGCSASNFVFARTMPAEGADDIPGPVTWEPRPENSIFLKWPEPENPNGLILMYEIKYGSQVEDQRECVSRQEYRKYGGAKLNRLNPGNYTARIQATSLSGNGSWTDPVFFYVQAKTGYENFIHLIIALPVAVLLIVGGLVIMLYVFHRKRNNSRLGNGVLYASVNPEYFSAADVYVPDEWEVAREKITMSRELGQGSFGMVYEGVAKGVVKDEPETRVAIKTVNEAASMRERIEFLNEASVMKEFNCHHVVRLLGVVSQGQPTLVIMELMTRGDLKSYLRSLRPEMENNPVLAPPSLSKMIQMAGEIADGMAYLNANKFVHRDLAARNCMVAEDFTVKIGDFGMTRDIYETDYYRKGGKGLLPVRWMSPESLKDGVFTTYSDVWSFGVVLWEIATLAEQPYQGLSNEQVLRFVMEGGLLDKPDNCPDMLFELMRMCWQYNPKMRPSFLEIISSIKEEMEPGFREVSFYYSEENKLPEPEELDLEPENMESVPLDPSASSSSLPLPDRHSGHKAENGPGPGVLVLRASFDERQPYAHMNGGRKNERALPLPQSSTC

[23] = biological target: Calcium/calmodulin-dependent protein kinase type II subunit beta (Homo sapiens) (UniProt Q13554); assay: Inhibition of CaMK2-beta (unknown origin) at 0.164 uM relative to control
[24] = biological target: Platelet-derived growth factor receptor beta (Homo sapiens) (UniProt P09619); assay: Inhibition of PDGFR beta (unknown origin) at 0.164 uM relative to control
[25] = biological target: T1, Testis-specific serine/threonine-protein kinase 1 (Homo sapiens) (UniProt Q9BXA7); assay: Inhibition of TSSK1 (unknown origin) at 0.45 uM relative to control
T1 sequence (whole entry): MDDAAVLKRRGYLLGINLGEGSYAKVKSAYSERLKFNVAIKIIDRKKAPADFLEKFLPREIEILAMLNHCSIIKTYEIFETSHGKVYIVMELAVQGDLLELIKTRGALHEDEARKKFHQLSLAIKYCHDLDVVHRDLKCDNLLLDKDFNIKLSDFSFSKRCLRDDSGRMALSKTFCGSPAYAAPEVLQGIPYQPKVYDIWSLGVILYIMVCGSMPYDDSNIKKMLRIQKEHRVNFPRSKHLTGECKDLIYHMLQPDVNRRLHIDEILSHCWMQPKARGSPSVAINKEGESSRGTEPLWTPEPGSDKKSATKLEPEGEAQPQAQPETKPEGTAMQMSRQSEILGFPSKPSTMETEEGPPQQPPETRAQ

[26] = biological target: Mitogen-activated protein kinase 11 (Homo sapiens) (UniProt Q15759); assay: Inhibition of p38-beta2 (unknown origin) at 0.45 uM relative to control
[27] = biological target: PAS domain-containing serine/threonine-protein kinase (Homo sapiens) (UniProt Q96RG2); assay: Inhibition of PASK (unknown origin) at 0.45 uM relative to control
[28] = biological target: T2, Mitogen-activated protein kinase 12 (Homo sapiens) (UniProt P53778); assay: Inhibition of p38-gamma (unknown origin) at 0.45 uM relative to control
T2 sequence (whole entry): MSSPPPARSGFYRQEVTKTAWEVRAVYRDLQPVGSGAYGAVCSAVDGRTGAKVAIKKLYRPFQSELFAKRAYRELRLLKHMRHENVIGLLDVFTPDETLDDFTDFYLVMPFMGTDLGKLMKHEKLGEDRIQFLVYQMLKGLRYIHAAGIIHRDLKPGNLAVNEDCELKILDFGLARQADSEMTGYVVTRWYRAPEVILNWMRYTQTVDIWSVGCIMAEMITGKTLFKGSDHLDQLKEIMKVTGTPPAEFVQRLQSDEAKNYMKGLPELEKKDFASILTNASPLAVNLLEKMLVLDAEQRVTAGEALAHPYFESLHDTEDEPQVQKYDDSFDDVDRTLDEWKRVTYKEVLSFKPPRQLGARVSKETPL

IC50 (HepG2): 120 nM
inhibition [1]: 0%
inhibition [2]: -1%
inhibition [3]: 68.3%
inhibition [4]: 3%
inhibition [5]: -0.7%
inhibition [6]: 26.7%
inhibition [7]: 9%
inhibition [8]: 3.7%
inhibition [9]: -5.3%
inhibition [10]: 57%
inhibition [11]: 5.3%
inhibition [12]: 18%
SMILES: Cc1[nH]nc(C2CC2)c1-c1ccc2c(-c3ccc(N4CCN(C)CC4)nc3)n[nH]c2c1

inhibition [13]: 13.3%
IC50 (HepG2): 93 to 10000 nM
inhibition [14]: 4%
inhibition [15]: -6%
Cmax [16]: 4940 ng/mL
inhibition [17]: 1.3%
inhibition [18]: 6.7%
inhibition [19]: -1.3%
inhibition [20]: 1%
inhibition [21]: 2%
inhibition [22]: 5.7%
inhibition [23]: 28%
inhibition [24]: 21%
SMILES: COC(=O)Nc1cc(-c2c(C3CC3)n[nH]c2C)cc2[nH]ncc12

inhibition [25]: -1%
inhibition [26]: -1.3%
inhibition [27]: -2%
inhibition [28]: 0%
SMILES: Cc1n[nH]c(C)c1-c1ccc2c(NC(=O)c3ccc(N4CCN(C)CC4)cc3)n[nH]c2c1
